From article PMC11725097 (Acta Pharmaceutica Sinica. B, 2024)

Columns and labels:
HepG2 cells [1] = assay: Formation of compound 3 in lysosomes of HepG2 cells; type: cell-based; settings: HepG2, JZ-6 25 μmol/L with BNPP 20 μmol/L or telaprevir 5 μmol/L, 6 h
Procedure, shortened: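 HepG2 cells were treated 6 h with donor (25 µmol/L) alone, with BNPP (20 µmol/L) or with telaprevir (5 µmol/L). For lysosome isolation, cells were Dounce-homogenised and spun at 1000 × g, then 20,000 × g, and the top band taken from an OptiPrep gradient at 100,000 × g, 1 h. Fractions were lysed in cold 70% methanol and analysed by LC–MS/MS, normalised to BCA protein. Triplicate.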

[2] = H2S release within tissue homogenates; type: in vitro ADME, Sprague-Dawley rats; settings: donors 250 μmol/L, rat intestine and liver homogenates, 40 min
Carboxypeptidase Y (CPY) [3] = target: T1, Carboxypeptidase Y (CPY) (Saccharomyces cerevisiae, UniProt P00729); assay: Enzyme; type: biochemical; settings: CPY 60 ng/mL; for H2S release over 6 h: donors 5 μmol/L, DNS-N3 10 μmol/L, TBS pH 7.4, 37 °C
T1 sequence (P00729 112-532): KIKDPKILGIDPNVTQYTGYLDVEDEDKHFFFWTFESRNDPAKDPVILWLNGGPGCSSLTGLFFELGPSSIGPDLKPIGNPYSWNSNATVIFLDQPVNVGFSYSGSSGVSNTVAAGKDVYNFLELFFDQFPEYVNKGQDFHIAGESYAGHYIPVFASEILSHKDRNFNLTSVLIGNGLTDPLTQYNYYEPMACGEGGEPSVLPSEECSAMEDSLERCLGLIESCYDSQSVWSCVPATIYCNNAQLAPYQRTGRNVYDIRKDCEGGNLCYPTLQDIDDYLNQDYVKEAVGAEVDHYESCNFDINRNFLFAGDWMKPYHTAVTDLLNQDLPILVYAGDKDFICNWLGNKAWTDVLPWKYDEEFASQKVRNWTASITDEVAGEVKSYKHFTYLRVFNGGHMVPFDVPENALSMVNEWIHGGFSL
Procedure, shortened: (§1)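 Donor at 5 µmol/L final and DNS-N3 probe at 10 µmol/L final were incubated at 37 °C in 10 mmol/L TBS, pH 7.4, with 1% acetonitrile and 1% […]. The enzyme was either CPY at 60 ng/mL or pre-activated recombinant human CTSA at 250 ng/mL. Aliquots were mixed 1:1 with ACN and fluorescence read at Ex/Em 325/450 nm, minus control background. k came from a single-exponential fit, with t1/2 = 0.693/k. Triplicates, mean ± SD.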

[4] = tested on: human hepatic stellate LX-2 cells; assay: TGF-β1-induced fibrosis in LX-2 cells, ACTA2 and COL1A1 mRNA; type: cell-based; settings: LX-2, TGF-β1, 72 h; JZ-HND 25-200 μmol/L, others 200 μmol/L
[5] = target: T2, recombinant human cathepsin A (CTSA) (Homo sapiens, UniProt P10619); assay: CTSA-catalyzed H2S release, fluorescent probe DNS-N3; type: biochemical; settings: donors 5 μmol/L, CTSA 250 ng/mL, pH 7.4, 37 °C
T2 sequence (P10619 29-326 limits assumed): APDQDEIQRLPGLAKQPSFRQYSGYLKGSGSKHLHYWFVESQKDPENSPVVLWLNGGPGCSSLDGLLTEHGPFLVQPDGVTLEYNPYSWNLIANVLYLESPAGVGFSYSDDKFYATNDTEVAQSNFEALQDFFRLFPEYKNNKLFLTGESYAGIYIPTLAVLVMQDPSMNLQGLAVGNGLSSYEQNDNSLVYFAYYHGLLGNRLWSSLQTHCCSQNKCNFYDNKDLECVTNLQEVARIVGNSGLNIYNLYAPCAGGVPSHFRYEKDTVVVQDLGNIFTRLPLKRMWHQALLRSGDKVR
T2 sequence (P10619 327-480 limits assumed): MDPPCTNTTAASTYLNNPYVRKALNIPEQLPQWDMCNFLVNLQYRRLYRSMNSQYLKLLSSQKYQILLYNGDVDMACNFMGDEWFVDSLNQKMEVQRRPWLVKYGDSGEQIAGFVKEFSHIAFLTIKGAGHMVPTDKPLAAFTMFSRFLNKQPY
Procedure, shortened: as §1

[6] = tested on: CCl4-induced liver injury; assay: CCl4-induced liver injury model in mice; type: in vivo, BALB/c mice; settings: 1 mmol/kg oral daily, 4 weeks
LX-2 cells = assay: ROS induced by TGF-β1 in LX-2 cells; type: cell-based, human; settings: LX-2, TGF-β1 10 ng/mL, compound 100 μmol/L, 24 h
Procedure, shortened: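 LX-2 cells were grown in high-glucose DMEM with 10% FBS at 37 °C and 5% CO2, then plated at 1×10^5/well overnight. Cells were co-treated 24 h with compound (100 µmol/L) and TGF-β1 (10 ng/mL). They were loaded with DCFH-DA (10 µmol/L) for 30 min and Hoechst 33342 for 10 min at 37 °C, then imaged by fluorescence microscopy in the GFP channel.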

RAW264.7 macrophages = assay: LPS-induced IL-1β and IL-6 release in RAW 264.7 macrophages; type: cell-based, mouse; settings: RAW 264.7, LPS 1 μg/mL, 20, 100, 500 μmol/L, 24 h
Procedure, shortened: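 RAW 264.7 cells (2×10^5/well) were plated overnight. Cells were pretreated 1 h with compound or NaHS at 20, 100 or 500 µmol/L, then stimulated with LPS (1 µg/mL) for 24 h. IL-1β and IL-6 in the supernatants were measured by ELISA. Three independent experiments, mean ± SD.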

Carboxypeptidase Y (CPY) [7] = target: T1, Carboxypeptidase Y (CPY); assay: H2S donor activation by CPY monitored by LC-MS/MS; type: in vitro ADME; settings: JZ-HND 5 μmol/L, CPY 60 ng/mL
Procedure, shortened: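 Donor at 5 µmol/L final and DNS-N3 at 10 µmol/L final were incubated with CPY (60 ng/mL) in 10 mmol/L TBS, pH 7.4, with 1% menthol, at 37 °C. Parent loss and formation of products, including DNS-NH2, were quantified by LC–MS/MS against calibration curves. Rate constants came from a single-exponential fit, with t1/2 = 0.693/k. Triplicate runs, mean ± SD.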

[8] = Animal pharmacokinetics, mice livers; type: in vivo, BALB/c mice; settings: oral JZ-HND 1.0 mmol/kg
Procedure, shortened: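 Male BALB/c mice, fasted 12 h without water, were gavaged at 1 mmol/kg in 0.5% CMC-Na (3 groups, n = 3 each). Plasma was separated by centrifugation and stored below −40 °C. Liver was taken at 0.5, 4 and 8 h post dose and homogenised 10:1 in PBS containing 70% MeOH. Parent and metabolites were quantified by LC–MS/MS.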

[9] = Detection of H2S and sulfur-containing species in mouse liver; type: in vivo, BALB/c mice; settings: oral JZ-HND 1.0 mmol/kg
Procedure, shortened: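 BALB/c mice received an oral dose of 1.0 mmol/kg. Liver was collected before dosing (0 h) and at 0.5 and 4 h, then homogenised 10:1 in 20 mmol/L HPE-IAM in MeOH to trap H2S and sulfur species as S-alkylated derivatives, and stored below −40 °C. Derivatives were quantified by LC–MS/MS against synthesised standards and calibration curves. n = 3, mean ± SD.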

HepG2 cells [10] = assay: FFA-induced ROS accumulation in HepG2 cells; type: cell-based; settings: HepG2, compound 100 μmol/L 8 h before FFA 1 mmol/L 24 h
HepG2 cells [11] = assay: MDA; type: cell-based; settings: HepG2, FFA 1 mmol/L, 24 h; JZ-6 20, 100, 500 μmol/L; NaHS and JZ-9 500 μmol/L
Procedure, shortened: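 HepG2 cells (7×10^5/well, plated overnight) were co-incubated 24 h with FFA (1 mmol/L) alone or plus compound (20, 100 or 500 µmol/L) or NaHS (500 µmol/L). MDA in cell lysates was measured with a kit by fluorescence at Ex/Em 532/553 nm and normalised to cell counts. Three independent experiments, mean ± SD.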

HepG2 cells [12] = assay: Ferroptosis rescue, RSL3-treated HepG2 cells; type: cell-based; settings: HepG2, RSL3 4 μmol/L; JZ-6 20 μmol/L, Fer-1 1 μmol/L, 24 h
Procedure, shortened: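 HepG2 cells (5×10^3/well) were plated overnight. Cells were pretreated 2 h with RSL3 (4 µmol/L), then given medium, compound (20 µmol/L) or Fer-1 (1 µmol/L) for 24 h. CCK-8 was added for 2–4 h at 37 °C and absorbance read at 450 nm. Viability is expressed as % of medium-treated control. Three independent experiments, mean ± SD.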

O=[N+]([O-])c1ccc(OP(=O)(O)Oc2ccc([N+](=O)[O-])cc2)cc1 [BNPP, bis(p-nitrophenyl) phosphate]
effect of inhibitor on lysosomal 3 formed from JZ-6 (HepG2 cells [1]): increase in lysosomal 3

C1COCCN1.COc1ccc(P(=S)(S)N2CCOCC2)cc1 (stereo not shown) [GYY4137, reference compound]
H2S release behaviour in homogenates [2]: almost undetectable
H2S release over 6 h (Carboxypeptidase Y (CPY) [3]): low amount of H2S

CNC(=O)[C@H](C)NP(=S)(Oc1ccccc1)c1ccccc1 (stereo partly shown) [JZ-12]
H2S release over 6 h (Carboxypeptidase Y (CPY) [3]): inadequate

Cc1ccc(=O)n(-c2ccc(OP(=O)(N[C@@H](C)C(=O)OC(C)C)c3ccccc3)cc2)c1 (stereo partly shown) [JZ-17]
mRNA expression of ACTA2 and COL1A1 [4]: did not inhibit the expression of pro-fibrotic genes as much as JZ-HND

CC(C)OC(=O)[C@H](C)NP(=S)(Oc1ccc(CCN2CCOCC2)cc1)c1ccccc1 (stereo partly shown) [JZ-18]
H2S release, rate constant k [5]: 0.2978 h⁻¹
H2S yield ([5]; 10 h): approximately 37%

Cc1ccc(=O)n(-c2ccc(OP(=S)(N[C@@H](C)C(=O)OC(C)C)c3ccccc3)cc2)c1 (stereo partly drawn) [JZ-HND, isopropyl ((4-(5-methyl-2-oxopyridin-1(2H)-yl)phenoxy) (phenyl)phosphorothioyl)-L-alaninate]
collagen fiber accumulation (Masson's trichrome) [6]: significantly slowed collagen fiber accumulation
hepatic ballooning and inflammatory cell infiltration (H&E) [6]: significantly reduced
hepatic expression of oxidative stress genes (Gpx1, Sod1, Sod2, Cat) [6]: rebounded
hepatic tissue GPX activity [6]: significant increase
liver gene levels of fibrotic markers (Tgfb1, Col1a1, Col3a1, Acta2) [6]: reversals of the increased gene levels
liver mRNA levels of Nfkb1, Il1b and Tnfa [6]: strongly suppressed
serum ALT and AST levels [6]: consistently lower
serum SOD activity ([6]; vs control and HND groups): significantly lower
H2S release behaviour in homogenates [2]: biphasic and lasted longer
ROS levels induced by TGF-β1 (LX-2 cells): significantly inhibited
generation of H2S, rate constant k (Carboxypeptidase Y (CPY) [3]; JZ-HND 5 μmol/L, pH 7.4, 37 °C): 0.3748 h⁻¹
mRNA expression of ACTA2 and COL1A1 [4]: dose-dependently inhibited
IL-1β and IL-6 secretion (RAW264.7 macrophages): significant inhibition
generation of 3, rate constant k (Carboxypeptidase Y (CPY) [7]): 0.3133 h⁻¹
generation of HND, rate constant k (Carboxypeptidase Y (CPY) [7]): 1.090 h⁻¹
degradation of donor, rate constant k (Carboxypeptidase Y (CPY) [7]; TBS pH 7.4, 37 °C): 1.085 h⁻¹
Cmax (liver) [8]: 15 µM
time of maximum intrahepatic concentration [8]: half an hour
detection in the liver after 8 h of administration ([8]; 8 h): not detected
levels of HSSH and CysSH in liver [9]: no significant change
levels of GSH, GSSH and CysSSH in liver ([9]; 0.5 h): significant increases
H2S level in liver tissue ([9]; 0.5 h vs pre-dose (0 h)): significant increase compared to the pre-dose level

[Na+].[SH-] [NaHS]
cellular ROS accumulation induced by FFA (HepG2 cells [10]): strikingly reduced the cellular fluorescence signal
MDA levels (lipid peroxidation) (HepG2 cells [11]): alleviated
IL-1β and IL-6 secretion (RAW264.7 macrophages): modest inhibitory effect

CCOC(=O)c1ccc(NC2CCCCC2)c(N)c1 [ferrostatin-1]
cell viability after RSL3 (ferroptosis rescue) (HepG2 cells [12]): attenuated RSL3-induced cytotoxicity

CCC[C@H](NC(=O)[C@@H]1[C@H]2CCC[C@H]2CN1C(=O)[C@@H](NC(=O)[C@@H](NC(=O)c1cnccn1)C1CCCCC1)C(C)(C)C)C(=O)C(=O)NC1CC1 [telaprevir]
effect of inhibitor on lysosomal 3 formed from JZ-6 (HepG2 cells [1]): significant decrease
